{
  "source": "ChEMBL document CHEMBL4350954",
  "about": "“Identification of Thienopyrimidine Scaffold as an Inhibitor of the ABC Transport Protein ABCC1 (MRP1) and Related Transporters Using a Combined Virtual Screening Approach” (J Med Chem, 2019)",
  "key": {"[1]": {"target": "ATP-dependent translocase ABCB1 (Homo sapiens, UniProt P08183)", "sequence (P08183 whole entry)": "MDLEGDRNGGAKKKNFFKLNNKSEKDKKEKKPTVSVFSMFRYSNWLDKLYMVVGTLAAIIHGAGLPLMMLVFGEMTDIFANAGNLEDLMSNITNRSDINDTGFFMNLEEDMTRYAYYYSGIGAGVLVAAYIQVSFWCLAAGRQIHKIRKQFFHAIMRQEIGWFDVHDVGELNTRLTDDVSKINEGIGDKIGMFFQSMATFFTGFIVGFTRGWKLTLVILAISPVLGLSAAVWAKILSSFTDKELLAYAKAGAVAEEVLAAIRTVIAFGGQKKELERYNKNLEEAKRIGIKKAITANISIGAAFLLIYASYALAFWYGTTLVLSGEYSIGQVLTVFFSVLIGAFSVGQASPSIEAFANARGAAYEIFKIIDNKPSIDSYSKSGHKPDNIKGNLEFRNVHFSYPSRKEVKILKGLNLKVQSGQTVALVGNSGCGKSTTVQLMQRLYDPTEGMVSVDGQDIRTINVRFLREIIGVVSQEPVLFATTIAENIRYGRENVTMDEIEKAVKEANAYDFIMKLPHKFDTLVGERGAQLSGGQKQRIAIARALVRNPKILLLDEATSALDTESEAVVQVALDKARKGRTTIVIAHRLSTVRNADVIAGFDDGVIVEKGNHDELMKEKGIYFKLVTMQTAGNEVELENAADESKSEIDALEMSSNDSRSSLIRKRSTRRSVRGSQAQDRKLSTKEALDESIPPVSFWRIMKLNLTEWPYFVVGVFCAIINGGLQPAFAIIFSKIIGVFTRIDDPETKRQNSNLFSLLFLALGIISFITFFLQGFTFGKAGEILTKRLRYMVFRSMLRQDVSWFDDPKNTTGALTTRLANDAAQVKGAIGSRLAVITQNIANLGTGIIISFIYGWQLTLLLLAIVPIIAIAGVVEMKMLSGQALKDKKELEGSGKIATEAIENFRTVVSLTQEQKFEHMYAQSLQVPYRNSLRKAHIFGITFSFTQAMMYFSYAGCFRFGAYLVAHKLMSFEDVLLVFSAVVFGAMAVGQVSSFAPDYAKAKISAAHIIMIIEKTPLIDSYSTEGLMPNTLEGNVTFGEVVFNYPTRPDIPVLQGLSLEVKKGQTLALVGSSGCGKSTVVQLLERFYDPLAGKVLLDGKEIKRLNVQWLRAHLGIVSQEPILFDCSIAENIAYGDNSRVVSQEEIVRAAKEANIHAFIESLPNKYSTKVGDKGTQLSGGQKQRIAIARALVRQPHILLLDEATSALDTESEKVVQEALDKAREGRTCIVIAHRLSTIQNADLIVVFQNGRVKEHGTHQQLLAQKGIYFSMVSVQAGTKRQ", "assay": "Competitive inhibition of ABCB1-mediated calcein-AM transport in human A2780/ADR cells at 0.056 to 0.316 uM by Lineweaver-Burk plot analysis", "assay_type": "cell-based", "method_in_brief": "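Kinetic study of calcein AM transport by Lineweaver-Burk analysis. ABCC1 was studied in H69AR cells with calcein AM at 0.25, 0.3, 0.45, 0.6 and 0.8 µM and inhibitor at 0.316, 0.562, 1.00 and 1.78 µM plus a zero control. ABCB1 was studied in A2780/ADR cells with calcein AM at 0.2–0.8 µM and inhibitor at 0.056, 0.100, 0.178 and 0.316 µM plus a zero control.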"}, "[2]": {"target": "ABCC1 (MRP1) (Homo sapiens, UniProt P33527)", "sequence (P33527 whole entry)": "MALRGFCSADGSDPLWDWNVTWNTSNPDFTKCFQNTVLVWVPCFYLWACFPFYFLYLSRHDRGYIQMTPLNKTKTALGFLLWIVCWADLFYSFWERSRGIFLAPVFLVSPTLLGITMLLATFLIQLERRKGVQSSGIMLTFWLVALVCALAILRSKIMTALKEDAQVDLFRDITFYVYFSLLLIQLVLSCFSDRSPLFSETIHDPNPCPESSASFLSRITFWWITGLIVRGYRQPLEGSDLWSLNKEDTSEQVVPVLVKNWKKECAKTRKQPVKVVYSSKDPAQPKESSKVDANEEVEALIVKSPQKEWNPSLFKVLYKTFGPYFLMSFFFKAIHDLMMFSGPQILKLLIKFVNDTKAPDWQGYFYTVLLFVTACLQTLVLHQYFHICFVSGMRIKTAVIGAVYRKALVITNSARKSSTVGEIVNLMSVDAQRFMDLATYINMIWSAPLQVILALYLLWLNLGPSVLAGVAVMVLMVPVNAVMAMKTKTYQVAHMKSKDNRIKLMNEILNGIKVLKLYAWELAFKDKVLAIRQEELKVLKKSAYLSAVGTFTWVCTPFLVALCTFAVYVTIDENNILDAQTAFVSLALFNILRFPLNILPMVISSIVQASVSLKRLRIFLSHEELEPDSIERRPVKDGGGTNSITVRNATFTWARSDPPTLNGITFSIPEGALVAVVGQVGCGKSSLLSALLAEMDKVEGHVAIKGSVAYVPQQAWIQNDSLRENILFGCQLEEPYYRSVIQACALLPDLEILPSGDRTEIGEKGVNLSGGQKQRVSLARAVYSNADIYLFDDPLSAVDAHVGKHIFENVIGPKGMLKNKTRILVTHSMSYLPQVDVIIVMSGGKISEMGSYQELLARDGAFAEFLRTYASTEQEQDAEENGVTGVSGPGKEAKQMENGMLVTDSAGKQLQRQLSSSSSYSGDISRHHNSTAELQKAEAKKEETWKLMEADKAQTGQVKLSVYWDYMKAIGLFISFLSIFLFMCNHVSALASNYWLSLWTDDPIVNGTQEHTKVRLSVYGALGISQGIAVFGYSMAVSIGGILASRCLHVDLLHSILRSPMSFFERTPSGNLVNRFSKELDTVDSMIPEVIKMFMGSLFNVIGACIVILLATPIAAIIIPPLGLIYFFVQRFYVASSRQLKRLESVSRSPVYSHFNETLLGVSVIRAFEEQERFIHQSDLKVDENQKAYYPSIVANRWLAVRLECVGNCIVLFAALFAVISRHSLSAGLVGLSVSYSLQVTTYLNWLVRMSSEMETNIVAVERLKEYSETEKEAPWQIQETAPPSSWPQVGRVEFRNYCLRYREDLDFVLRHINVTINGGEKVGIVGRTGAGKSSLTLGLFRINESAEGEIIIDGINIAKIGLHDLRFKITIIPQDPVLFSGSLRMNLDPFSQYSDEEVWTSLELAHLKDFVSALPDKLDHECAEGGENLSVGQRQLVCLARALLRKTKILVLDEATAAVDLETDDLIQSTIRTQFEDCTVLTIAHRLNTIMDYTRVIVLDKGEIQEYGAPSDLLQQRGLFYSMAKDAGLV", "assay": "Inhibition of ABCC1 in human H69AR cells at 10 uM preincubated for 30 mins followed by calcein-AM addition measured at 60 secs time interval by fluorescence assay relative to control", "assay_type": "cell-based", "conditions": "probe calcein-AM; call rule not given here", "method_in_brief": "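Calcein AM accumulation assay in H69AR small-cell lung cancer cells, which express only ABCC1. Inhibited efflux lets calcein AM build up intracellularly, where esterases cleave it to fluorescent calcein. The screen used 10 µM, scaled to a standard ABCC1 inhibitor at 10 µM as 100%. Hits reaching ≥20% inhibition (+SEM) went on to IC50 curves, constrained to that 100% maximum. Values are means of ≥3 independent experiments in duplicate ± SEM.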"}},
  "data": [
    {"smiles": "CC1CCc2c(sc3nc(-c4cccnc4)nc(N4CCN(C(C(N)=O)c5ccccc5)CC4)c23)C1", "note": "(configuration not stated)", "values": [
      {"measurement": "inhibition (INH)", "setting": "[1]", "value": "Active"},
      {"measurement": "inhibition at 1 min, 10 µM", "setting": "[2]", "value": "≥ 20", "unit": "%"}
    ]}
  ]
}
